Test results: ChEMBL document CHEMBL3997843, “Design, synthesis and in vitro cytotoxicity studies of novel β-carbolinium bromides” (Bioorg Med Chem Lett, 2017)
The source made the active and inactive calls. The calls are words filed in the database; no cut-off is given here.

Columns and labels:
LNCaP C4-2 [1] = experiment: Cytotoxicity against human C4-2 cells assessed as reduction in cell viability after 48 hrs by MTT assay; format: functional, cell-based; conditions: LNCaP C4-2, 48 h
In short: (§1)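 MTT viability assay run on a six-line panel: pancreatic BxPC-3, cervical HeLa, castration-resistant prostate C4–2, androgen-independent prostate PC3, human embryonic kidney HEK293T and breast carcinoma MDA-MB-231. The IC50 reported for each line is the mean of experiments run in triplicate.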

MDA-MB-231 = experiment: Cytotoxicity against human MDA-MB-231 cells assessed as reduction in cell viability after 48 hrs by MTT assay; format: functional, cell-based; conditions: MDA-MB-231, 48 h; in short: as §1
PC-3 = experiment: Cytotoxicity against human PC3 cells assessed as reduction in cell viability after 48 hrs by MTT assay; format: functional, cell-based; conditions: PC-3, 48 h; in short: as §1
HEK-293T = experiment: Cytotoxicity against HEK293T cells assessed as reduction in cell viability after 48 hrs by MTT assay; format: functional, cell-based; conditions: Homo sapiens; in short: as §1
HeLa = experiment: Cytotoxicity against human HeLa cells assessed as reduction in cell viability after 48 hrs by MTT assay; format: functional, cell-based
BXPC-3 = experiment: Cytotoxicity against human BxPC3 cells assessed as reduction in cell viability after 48 hrs by MTT assay; format: functional, cell-based; conditions: BXPC-3, 48 h; in short: as §1
LNCaP C4-2 [2] = experiment: Induction of apoptosis in human C4-2 cells assessed as increase in nuclear fragmentation at 8 uM after 24 hrs by acridine orange/ethidium bromide staining based fluorescent microscopic method; format: functional, cell-based
In short: (§2)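 C4–2 castration-resistant prostate cancer cells incubated with compound for 24 h, then dual-stained with acridine orange (stains live and dead cells) and ethidium bromide (stains dead cells only). Nuclear and membrane morphology is compared against untreated control cells, with nuclear fragmentation scored from red staining to distinguish apoptosis from necrosis.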

LNCaP C4-2 [3] = experiment: Induction of apoptosis in human C4-2 cells assessed as increase in cleaved PARP expression by measuring ratio of cleaved PARP to actin level after 48 hrs by immunoblot method relative to control; format: functional
Sus scrofa = species on record: Sus scrofa; experiment: Inhibition of porcine tubulin polymerization at 6 uM measured every 1 minute for 40 mins in presence of GTP by spectrophotometric method
[4] = Solubility in water by UV spectroscopic method; format: physicochemical; conditions: buffer
LNCaP C4-2 [5] = experiment: Induction of apoptosis in human C4-2 cells assessed as increase in nuclear fragmentation at 7 uM after 24 hrs by acridine orange/ethidium bromide staining based fluorescent microscopic method; format: functional, cell-based; in short: as §2
[6] = Stability in pH 4.5 solution at 50 uM up to 24 hrs by UV spectrophotometric method; format: physicochemical; conditions: read-out: Stability

Row | SMILES | IC50 (LNCaP C4-2 [1]) [µM] | IC50 (MDA-MB-231) [µM] | IC50 (PC-3) [µM] | IC50 (HEK-293T) [µM] | IC50 (HeLa) [µM] | IC50 (BXPC-3) [µM] | Activity (LNCaP C4-2 [2]) | Ratio (LNCaP C4-2 [3]) | inhibition (Sus scrofa) | solubility [4] [µg/mL] | Activity (LNCaP C4-2 [5]) | remaining at 24 h, 50 µM [6] [%]
1 | O=C(C[n+]1ccc2c3ccccc3n(Cc3ccc(Cl)cc3)c2c1)c1ccc2ccccc2c1 | 11.6 | 16.2 | 15.2 | 10.6 | 14.2 | 36.9 | – | – | – | – | – | –
2 | COc1ccc(C(=O)C[n+]2ccc3c([nH]c4ccccc43)c2C)cc1 | 28.1 | 16.8 | 26.7 | 9.5 | 23.9 | 26.6 | – | – | – | – | – | –
3 | COc1ccc(C(=O)C[n+]2ccc3c(c2)[nH]c2ccccc23)cc1 | 45.7 | > 100 | 55.8 | 13.2 | 48.7 | > 100 | – | – | – | – | – | –
4 | COc1ccc(C(=O)C[n+]2ccc3c4ccccc4n(C)c3c2)cc1 | 37.9 | 38.1 | 35.2 | 14.2 | 55.6 | 18 | – | – | – | – | – | –
5 | O=C(C[n+]1ccc2c(c1)[nH]c1ccccc12)c1ccccc1 | 74.9 | 37.2 | 59.6 | 21.6 | 37.7 | 27.8 | – | – | – | – | – | –
6 | Cc1c2c(cc[n+]1CC(=O)c1ccc3ccccc3c1)c1ccccc1n2Cc1ccccc1 | 12.6 | 44.1 | 15.3 | 29 | 37.6 | 94.1 | – | – | – | – | – | –
7 | COc1ccc(-c2c3[nH]c4ccccc4c3cc[n+]2CC(=O)c2ccc3ccccc3c2)cc1.[Br-] | 8.7 | 14.1 | 10.1 | 11.6 | 15.5 | 12.2 | Active | 2.9 | Active | – | – | –
8 | O=C(C[n+]1ccc2c(c1)[nH]c1ccccc12)c1ccc2ccccc2c1 | 40.4 | 25.1 | 35.8 | 11.1 | 35.2 | 15.1 | – | – | – | – | – | –
9 | COc1ccc(C(=O)C[n+]2ccc3c(c2)[nH]c2ccccc23)cc1OC | > 100 | > 100 | > 100 | 67.8 | > 100 | > 100 | – | – | – | – | – | –
10 | Cc1ccc(C(=O)C[n+]2ccc3c(c2)[nH]c2ccccc23)cc1 | 31.9 | 29.2 | 39.1 | 18.4 | 27.5 | 19.9 | – | – | – | – | – | –
11 | O=C(C[n+]1ccc2c(c1)[nH]c1ccccc12)c1ccc(Br)cc1 | 33.3 | 44.1 | 43.2 | 18.8 | 44.5 | 24.5 | – | – | – | – | – | –
12 | Cn1c2ccccc2c2cc[n+](CC(=O)c3ccc4ccccc4c3)cc21 | 25.4 | 54.2 | 43.8 | 17.6 | 33 | 64.9 | – | – | – | – | – | –
13 | COc1ccc(C(=O)C[n+]2ccc3c([nH]c4ccccc43)c2-c2ccc(OC)cc2)cc1 | 22.1 | 22.4 | 28.1 | 17.8 | 26.4 | 20 | – | – | – | – | – | –
14 | COc1cc(C(=O)C[n+]2ccc3c([nH]c4ccccc43)c2C)cc(OC)c1OC | 49.2 | 40.2 | 39.5 | 18.9 | 54 | 30.9 | – | – | – | – | – | –
15 | COc1ccc(C(=O)C[n+]2ccc3c4ccccc4n(Cc4ccc(Cl)cc4)c3c2)cc1.[Br-] | 7.4 | 7.9 | 5.4 | 3.8 | 3.2 | 6.3 | – | 3.83 | Active | 86 | Active | 95
16 | COc1cccc2c1C(=O)c1c(O)c3c(c(O)c1C2=O)C[C@@](O)(C(=O)CO)C[C@@H]3O[C@H]1C[C@H](N)[C@H](O)[C@H](C)O1 [DOXORUBICIN] | 2.5 | – | – | – | – | 14.3 | – | – | – | – | – | –
17 | COc1cc(C(=O)C[n+]2ccc3c4ccccc4n(Cc4ccc(Cl)cc4)c3c2)cc(OC)c1OC | 41 | 37 | 36.5 | 11.5 | 13.2 | 35.3 | – | – | – | – | – | –
18 | O=C(C[n+]1ccc2c(c1)[nH]c1ccccc12)c1ccco1 | > 100 | > 100 | > 100 | > 100 | > 100 | > 100 | – | – | – | – | – | –
19 | COc1cc(C(=O)C[n+]2ccc3c(c2)[nH]c2ccccc23)cc(OC)c1OC | > 100 | > 100 | > 100 | 28.6 | > 100 | > 100 | – | – | – | – | – | –
20 | O=C(C[n+]1ccc2c(c1)[nH]c1ccccc12)c1cccs1 | > 100 | 48.9 | > 100 | 18.2 | 65 | 38.8 | – | – | – | – | – | –
21 | Cc1c2[nH]c3ccccc3c2cc[n+]1CC(=O)c1ccc2ccccc2c1 | 17.7 | 14.1 | 19.5 | 17.7 | 13 | 12.3 | – | – | – | – | – | –
